These results are taken from ChEMBL document CHEMBL1759862, “Tricyclic compounds containing nonenolizable cyano enones. A novel class of highly potent anti-inflammatory and cytoprotective agents” (J Med Chem, 2011).

One data set has as its system RAW264.7. Put plainly: Antiinflammatory activity in mouse RAW264.7 cells assessed as inhibition of IFN-gamma induced NO production after 24 hrs by Griess reaction. It is filed as functional, cell-based. In short, it runs like this:
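RAW 264.7 cells exposed to serial concentrations of compound together with IFN-γ (10 ng/mL) for 24 h; NO in supernatants quantified by Griess reaction. IC50 tested over 0.1 pM to 10 μM in 10-fold steps; values averaged from two separate experiments.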

For data set [1], the target named is NAD(P)H dehydrogenase [quinone] 1 (Mus musculus) (UniProt Q64669). Put plainly: Induction of NQO1 activity in mouse Hepa-1c1c7 cells after 48 hrs. It counts as cell-based.
Data set [2] can be described thus: Cytotoxicity against CD-1 mouse macrophages at 10 uM. Conditions: macrophage. It is filed as cell-based.
Data set [3] is described as follows: Antiinflammatory activity in CD-1 mouse Macrophage assessed as inhibition of IFN-gamma induced NO production after 48 hrs by Griess reaction. It is filed as functional, cell-based.
[4] abbreviates: Mus musculus, CD-1, Macrophage, 48 h.

A value given as a limit tells only on which side of the number the result lay.

NAD(P)H dehydrogenase [quinone] 1 (Mus musculus), sequence (Q64669 whole entry): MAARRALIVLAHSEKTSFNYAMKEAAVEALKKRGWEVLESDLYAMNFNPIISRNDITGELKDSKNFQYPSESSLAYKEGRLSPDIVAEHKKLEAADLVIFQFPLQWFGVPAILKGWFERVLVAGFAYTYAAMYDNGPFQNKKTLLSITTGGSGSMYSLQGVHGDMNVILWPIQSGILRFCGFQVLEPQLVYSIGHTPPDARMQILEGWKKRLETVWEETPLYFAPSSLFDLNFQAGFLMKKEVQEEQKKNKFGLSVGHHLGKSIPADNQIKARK

With `CC1(C)C(=O)C(C#N)=C[C@]2(C)C3=CC(=O)C(C#N)=C[C@]3(C#Cc3ncc[nH]3)CC[C@@H]12` (racemic), in the data set with RAW264.7 (Mus musculus, RAW264.7, 24 h), the IC50 came to 400 nM.
In data set [1], `CC1(C)C(=O)C(C#N)=C[C@]2(C)C3=CC(=O)C(C#N)=C[C@]3(C#CC(=O)O)CC[C@@H]12` (racemic) gave a CD of 150 nM. The IC50 in the data set on RAW264.7 (Mus musculus, RAW264.7, 24 h) came to 100 nM.
Regarding `CC1(C)C(=O)C(C#N)=C[C@]2(C)C3=CC(=O)C(C#N)=C[C@]3(C#C[Si](C)(C)C)CC[C@@H]12` (racemic), the half-inhibitory concentration (IC50) in the data set with RAW264.7 (Mus musculus, RAW264.7, 24 h) came out at 3 nM.
In the case of `CC1(C)C(=O)C(C#N)=C[C@]2(C)C3=CC(=O)C(C(=O)O)=C[C@]3(C)CC[C@@H]12` (racemic), the Activity entry in data set [2] is given as “Non-toxic”.
Take `CC(=O)OC[C@]12CCC(=O)C=C1[C@@]1(C)C=C(C#N)C(=O)C(C)(C)[C@@H]1CC2` (racemic): the 50% inhibitory concentration (IC50) in the data set with RAW264.7 (Mus musculus, RAW264.7, 24 h) stood at 85 nM.
Same read-out and setting: in the case of `CC1(C)C(=O)C(C#N)=C[C@]2(C)C3=CC(=O)CC[C@]3(CO[Si](C)(C)C(C)(C)C)CC[C@@H]12` (racemic) it was 480 nM.
For `CC1(C)C(=O)C(C#N)=C[C@]2(C)C3=CC(=O)C(C#N)=C[C@]3(C)CC[C@@H]12` (racemic), the half-maximal inhibitory concentration (IC50) in data set [3] (macrophage) was determined as 2.1 nM; with RAW264.7 (Mus musculus, RAW264.7, 24 h) it was 23 nM. For the same compound, the Activity entry in data set [2] is recorded as “Non-toxic”.
As for `CC1(C)C(=O)C(C#N)=C[C@]2(C)C3=CC(=O)CC[C@]3(C(=O)OCOCC[Si](C)(C)C)CC[C@@H]12` (racemic), the half-inhibitory concentration (IC50) in the data set on RAW264.7 (Mus musculus, RAW264.7, 24 h) is 150 nM.
For the compound `CC(=O)O[C@@H]1CCC=C2[C@@]3(C)C=C(C#N)C(=O)C(C)(C)[C@@H]3CC[C@]21C` (racemic), the Activity entry in data set [2] is “Non-toxic”.
Take `CC1(C)C(=O)C(C#N)=C[C@]2(C)C3=CC(=O)CC[C@]3(CN)CC[C@@H]12` (racemic): the IC50 with RAW264.7 (Mus musculus, RAW264.7, 24 h) was 240 nM.
The same measure, in the same setting: under `C#C[C@]12CCC(=O)C=C1[C@@]1(C)C=C(C#N)C(=O)C(C)(C)[C@@H]1CC2` (racemic) stands 83 nM.
Turning to `CC1(C)C(=O)C(C#N)=C[C@]2(C)C3=CCC[C@@H](O)[C@]3(C)CC[C@@H]12` (racemic), the Activity entry in data set [2] was “Non-toxic”.
For `C#C[C@]12C=C(C#N)C(=O)C=C1[C@@]1(C)C=C(C#N)C(=O)C(C)(C)[C@@H]1CC2`, in the data set with RAW264.7 (raw264.7), the half-inhibitory concentration (IC50) stood at 3 nM.
As for `CC1(C)C(=O)C(C#N)=C[C@]2(C)C3=CC(=O)CC[C@]3(C#N)CC[C@@H]12` (racemic), the IC50 in the data set on RAW264.7 (Mus musculus, RAW264.7, 24 h) was determined as 64 nM.
The same measure, in the same setting: under `CC[C@]12CCC(=O)C=C1[C@@]1(C)C=C(C#N)C(=O)C(C)(C)[C@@H]1CC2` (racemic) stands 80 nM.
Turning to `CC1(C)C(=O)C(C#N)=C[C@]2(C)C3=CC(=O)C(C#N)=C[C@]3(C)CC[C@@H]12` [listing 1 of 2 here], in data set [3] (macrophage), the 50% inhibitory concentration (IC50) stood at 14 nM.
With `COC[C@]12CCC(=O)C=C1[C@@]1(C)C=C(C#N)C(=O)C(C)(C)[C@@H]1CC2` (racemic), the IC50 in the data set on RAW264.7 (Mus musculus, RAW264.7, 24 h) came out at 40 nM.
Regarding `CC(C)(C)OC(=O)NC[C@]12CCC(=O)C=C1[C@@]1(C)C=C(C#N)C(=O)C(C)(C)[C@@H]1CC2` (racemic), the IC50 with RAW264.7 (Mus musculus, RAW264.7, 24 h) was determined as 64 nM.
As to `CC1(C)C(=O)C(C#N)=C[C@]2(C)C3=CC(=O)C(C#N)=C[C@]3(C#C[Si](C)(C)C(C)(C)C)CCC12` (mixture of isomers), in data set [1], the CD was found to be 150 nM. Moreover, the IC50 in the data set on RAW264.7 (Mus musculus, RAW264.7, 24 h) worked out at 80 nM.
Regarding `CC1(C)C(=O)C(C#N)=C[C@]2(C)C3=CC(=O)CC[C@]3(C(N)=O)CC[C@@H]12` (racemic), in the data set on RAW264.7 (Mus musculus, RAW264.7, 24 h), the IC50 was over 10000 nM.
Regarding `CC1(C)C(=O)C(C#N)=C[C@]2(C)C3=CC(=O)CC[C@]3(C(=O)O)CC[C@@H]12` (racemic), the 50% inhibitory concentration (IC50) in the data set on RAW264.7 (Mus musculus, RAW264.7, 24 h) amounted to 83 nM.
With `CC1(C)C(=O)C(C#N)=C[C@]2(C)C3=CC(=O)CCCC3(F)CC[C@@H]12` (mixture of isomers), in the data set with RAW264.7 (Mus musculus, RAW264.7, 24 h), the IC50 was determined as 360 nM.
Consider `COC(=O)C1=C[C@]2(C)C3=CC(=O)C(C#N)=C[C@]3(C)CC[C@H]2C(C)(C)C1=O` (racemic), for which, in data set [3] (setting [4]), the half-inhibitory concentration (IC50) is over 60 nM. Besides, the Activity result in data set [2] is listed as “Non-toxic”.
As to `CC1(C)C(=O)C(C#N)=C[C@]2(C)C3=CC(=O)CC[C@]3(C)CC[C@@H]12` (racemic), the IC50 in data set [3] (setting [4]) stood at 19 nM; in the data set with RAW264.7 (Mus musculus, RAW264.7, 24 h), 57 nM. Besides, the Activity entry in data set [2] is recorded as “Non-toxic”.
Turning to `CC1(C)C(=O)C(C#N)=C[C@]2(C)C3=CC(=O)C(C#N)=C[C@]3(C)CC[C@@H]12` [listing 2 of 2 here], the CD in data set [1] turned out to be 150 nM.
Consider `CC1(C)C(=O)C(C#N)=C[C@]2(C)C3=CC(=O)CC[C@]3(CO)CC[C@@H]12` (racemic), for which the IC50 in the data set on RAW264.7 (Mus musculus, RAW264.7, 24 h) was 350 nM.
Turning to `COC(=O)[C@]12CCC(=O)C=C1[C@@]1(C)C=C(C#N)C(=O)C(C)(C)[C@@H]1CC2` (racemic), the IC50 with RAW264.7 (Mus musculus, RAW264.7, 24 h) worked out at 290 nM.
Compound `CC1(C)C(=O)C(C#N)=C[C@]2(C)C3=CC(=O)C=C[C@]3(C)CC[C@@H]12` (racemic) [listing 1 of 2 here] yielded a CD in data set [1] of 160 nM.
On to `CC1(C)C(=O)C(C#N)=C[C@]2(C)C3=CC(=O)C=C[C@]3(C)CC[C@@H]12` (racemic) [listing 2 of 2 here], for which the half-inhibitory concentration (IC50) in the data set with RAW264.7 (Mus musculus, RAW264.7, 24 h) came to 87 nM. Further, the Activity result in data set [2] was “Non-toxic”.
For the compound `CCC#C[C@]12C=C(C#N)C(=O)C=C1[C@@]1(C)C=C(C#N)C(=O)C(C)(C)[C@@H]1CC2` (racemic), in the data set on RAW264.7 (Mus musculus, RAW264.7, 24 h), the 50% inhibitory concentration (IC50) is 20 nM.
As to `CC1(C)C(=O)C(C#N)=C[C@]2(C)C3=CC(=O)C(C(N)=O)=C[C@]3(C)CC[C@@H]12` (racemic), the Activity result in data set [2] is “Non-toxic”.
For the compound `CC1(C)C(=O)C(C#N)=C[C@]2(C)C3=CC(=O)CC[C@]3(C=O)CC[C@@H]12` (racemic), the concentration for half-maximal inhibition (IC50) with RAW264.7 (Mus musculus, RAW264.7, 24 h) was 83 nM.
With `COC(=O)C1=C[C@]2(C)CC[C@H]3C(C)(C)C(=O)C(C#N)=C[C@]3(C)C2=CC1=O` (racemic), the Activity entry in data set [2] is “Non-toxic”.
In data set [1], `CC1(C)C(=O)C(C#N)=C[C@]2(C)C3=CC(=O)C=C[C@]3(C)CC[C@@H]12` showed a CD of 170 nM.
Consider `CC#C[C@]12C=C(C#N)C(=O)C=C1[C@@]1(C)C=C(C#N)C(=O)C(C)(C)[C@@H]1CC2` (racemic), for which the CD in data set [1] is 7.5 nM. Moreover, the IC50 with RAW264.7 (Mus musculus, RAW264.7, 24 h) stood at 5 nM.
As for `CC(=O)O[C@@H]1CC(=O)C=C2[C@@]3(C)C=C(C#N)C(=O)C(C)(C)[C@@H]3CC[C@]21C` (racemic), the Activity entry in data set [2] is “Non-toxic”.
Take `CC1(C)C(=O)C(C#N)=C[C@]2(C)C3=CC(=O)C(C#N)=C[C@]3(C#N)CC[C@@H]12` (racemic): the IC50 with RAW264.7 (Mus musculus, RAW264.7, 24 h) worked out at 115 nM.
Regarding `C[C@]12CCC(=O)C=C1CC[C@@H]1[C@@H]2[C@@H](O)C[C@@]2(C)[C@H]1CC[C@]2(O)C(=O)CO` [HYDROCORTISONE], the IC50 in data set [3] (setting [4]) was 10 nM; in the data set with RAW264.7 (Mus musculus, RAW264.7, 24 h), 61 nM. Besides, the Activity result in data set [2] was “Non-toxic”.
Turning to `COC(=O)[C@]12CCC(C)(C)C[C@H]1[C@H]1C(=O)C=C3[C@@]4(C)C=C(C#N)C(=O)C(C)(C)[C@@H]4CC[C@@]3(C)[C@]1(C)CC2` [BARDOXOLONE METHYL], the IC50 in data set [3] (setting [4]) was 0.2 nM. For the same compound, the Activity entry in data set [2] is reported as “Non-toxic”.
For the compound `C[C@@H]1C[C@H]2[C@@H]3CCC4=CC(=O)C=C[C@]4(C)[C@@]3(F)[C@@H](O)C[C@]2(C)[C@@]1(O)C(=O)CO` [DEXAMETHASONE], in the data set with RAW264.7 (Mus musculus, RAW264.7, 24 h), the IC50 worked out at 20 nM.
Consider `CC1(C)C(=O)C(C#N)=C[C@@]2(C)C3=CC(=O)CC[C@@]3(C)CC[C@H]12`, for which the IC50 in data set [3] (setting [4]) was found to be 26 nM. Also, the Activity entry in data set [2] is “Non-toxic”.
Taken in the same sequence, the figures for `CC1(C)C(=O)C(C(=O)O)=C[C@]2(C)C3=CC(=O)C(C#N)=C[C@]3(C)CC[C@@H]12` (racemic) were over 600 nM and “Non-toxic”.
Take `CC1(C)C(=O)C(C#N)=C[C@]2(C)C3=CC(=O)C[C@@H](O)[C@]3(C)CC[C@@H]12` (racemic): the Activity entry in data set [2] is “Non-toxic”.
